Reference: ChEMBL document CHEMBL5532644, “Discovery of 4-hydroxyl pyrazole derivatives as potent ferroptosis inhibitors” (Eur J Med Chem, 2024)
Each block holds one molecule with its values, some of them ahead of it. Calls of active or inactive are those of the source. The rule behind the calls is not given here.

What was measured:
[1] = test system: HT-1080; test: Anti-ferroptotic activity in human HT-1080 cells assessed as cell viability incubated for 24 hrs by Cell-titer-glo assay; format: functional, cell-based
Outline: (§1)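 Seeded at 2000–5000 cells/well; 24 h later cells were co-treated with 1 μM RSL3 and graded inhibitor concentrations for 24 h, then viability was read. EC50 came from sigmoidal nonlinear regression fits. Three independent experiments, means ± SD. HT-1080 and H9c2 were grown in DMEM; BJ in α-MEM with nonessential amino acids and 1 mM pyruvate; all media had 10% FBS.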

[2] = Antioxidant activity assessed as DPPH radical scavenging activity incubated for 1 hr by spectrophotometric analysis; format: functional
Outline: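 Compound in DMSO was mixed with methanolic DPPH to give 40 μM DPPH (final) across a range of compound concentrations. After 1 h at room temperature, absorbance was read at 517 nm. Scavenging % = [A(DMSO) − A(sample)]/[A(DMSO) − A(methanol)] × 100, with DMSO as zero control and methanol as blank.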

[3] = Antioxidant activity assessed as ABTS radical scavenging activity measured for 6 mins by absorbance based analysis; format: functional
Outline: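 ABTS (14 mM stock in water) was oxidised with 2.45 mM (final) potassium persulfate in the dark at room temperature for 18 h. The radical was diluted to 100 μM in 50 mM sodium phosphate, pH 7.4. Compounds (1–100 μM) were added, incubated at 30 °C for 6 min, and absorbance was read at 415 nm.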

[4] = test system: 786-0; test: Inhibition of RSL3-induced ferroptosis in human 786-0 cells assessed as recovery in loss of cell morphology at 1 uM measured after 1 day by light microscopy based analysis; format: functional
Outline: (§2)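 786-O cells were seeded at 5000/well. After 24 h, 1 μM RSL3 was added together with inhibitor at 1 or 0.0625 μM. After one day of incubation, cell morphology (shrinkage, membrane rupture) was inspected by light microscopy.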

[5] = test system: 786-0; test: Inhibition of RSL3-induced ferroptosis in human 786-0 cells assessed as recovery of membrane rupture at 0.0625 uM measured after 1 day by light microscopy based analysis; format: functional, cell-based; outline: as §2
[6] = test system: HT-1080; test: Anti-ferroptotic activity against RSL3 induced ferroptosis in human HT-1080 cells assessed as cell viability incubated for 24 hrs by Cell-titer-glo assay; format: functional, cell-based; conditions: HT-1080, 24 h; outline: as §1
[7] = test system: 786-0; test: Anti-ferroptotic activity against RSL3 induced ferroptosis in human 786-0 cells assessed as cell viability incubated for 24 hrs by Cell-titer-glo assay; format: functional, cell-based; conditions: 786-0, 24 h; outline: as §1
[8] = test system: 786-0; test: Inhibition of RSL3-induced ferroptosis in human 786-0 cells assessed as recovery of shrunken cells at 1 uM measured after 1 day by light microscopy based analysis; format: functional, cell-based; outline: as §2
[9] = test system: BJ; test: Anti-ferroptotic activity against RSL3 induced ferroptosis in human BJ cells assessed as cell viability incubated for 24 hrs by Cell-titer-glo assay; format: functional, cell-based; outline: as §1
[10] = test system: HT-1080; test: Anti-ferroptotic activity against RSL3 induced ferroptosis in human HT-1080 cells assessed as decrease in lipid peroxidation at 1 uM measured after 8 hrs by C11-BODIPY staining based flow cytometric analysis (reference value: 3.06%); format: functional; design: scale not given: the % may be the effect or the level left
[11] = test system: HT-1080; test: Anti-ferroptotic activity against imidazole ketone erastin (IKE) induced ferroptosis in human HT-1080 cells assessed as cell viability incubated for 24 hrs by Cell-titer-glo assay; format: functional, cell-based; conditions: HT-1080, 24 h
Outline: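 HT-1080 cells (DMEM, 10% FBS) were seeded at 2000–5000/well. After 24 h they received 2.5 μM IKE plus graded inhibitor concentrations for 24 h, and viability was measured. EC50 came from sigmoidal nonlinear regression. Three independent experiments, means ± SD.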

[12] = test system: 786-0; test: Inhibition of RSL3-induced ferroptosis in human 786-0 cells assessed as recovery of membrane rupture at 1 uM measured after 1 day by light microscopy based analysis; format: functional, cell-based; outline: as §2
[13] = test system: H9c2; test: Anti-ferroptotic activity against RSL3 induced ferroptosis in rat H9c2 cells assessed as cell viability incubated for 24 hrs by Cell-titer-glo assay; format: functional, cell-based; conditions: H9c2, 24 h; outline: as §1
[14] = test system: 786-0; test: Inhibition of RSL3-induced ferroptosis in human 786-0 cells assessed as recovery of shrunken cells at 0.0625 uM measured after 1 day by light microscopy based analysis; format: functional, cell-based; outline: as §2
[15] = test system: 786-0; test: Inhibition of RSL3-induced ferroptosis in human 786-0 cells assessed as recovery from loss of cell morphology at 0.0625 uM measured after 1 day by light microscopy based analysis; format: functional; outline: as §2
[16] = Metal chelating activity assessed as Fe2+ chelation at 20 mM at […] absorbance
Outline: (§3)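 Compound was dissolved in MeOH at 20 mM and mixed with FeSO4 (Fe2+) or FeCl3 (Fe3+) at 10 mM. Samples were diluted with MeOH/H2O, UV–vis spectra were recorded, and the absorption peak at 261 nm was quantified.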

[17] = Metal chelating activity assessed as Fe2+ chelation by measuring change in UV-vis absorption at 20 mM at […] absorbance; outline: as §3
[18] = Metal chelating activity assessed as Fe3+ chelation by measuring change in UV-vis absorption at 20 mM at […] absorbance; outline: as §3
[19] = Metal chelating activity assessed as Fe3+ chelation at 20 mM at […] absorbance; outline: as §3
[20] = test system: HT-1080; test: Anti-ferroptotic activity in human HT-1080 cells assessed as suppression of erastin induced cytosolic ROS accumulation at 1 uM incubated for 24 hrs by DCFH-DA staining based confocal microscopy analysis; format: functional, cell-based
Outline: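 HT-1080 cells on glass coverslips (4 × 10^5/well, overnight) were co-treated for 24 h with 5 μM erastin and either DMSO or inhibitor at 1 μM. Cells were washed with PBS, loaded with 10 μM (final) DCFH-DA at 37 °C for 20 min, washed three times and imaged by confocal laser scanning microscopy.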

Structure (SMILES): COc1ccc(-c2[nH]nc(-c3ccc(Cl)cc3)c2O)cc1OC
EC50 ([1]; Homo sapiens, HT-1080, 24 h): 31.7 nM

Structure (SMILES): O=C(O)c1ccc(-c2[nH]nc(-c3ccc(Cl)cc3)c2O)cc1
EC50 ([1]; Homo sapiens, HT-1080, 24 h): > 1000 nM

Structure (SMILES): Oc1c(-c2ccccc2)n[nH]c1-c1ccccc1
EC50 ([1]; Homo sapiens, HT-1080, 24 h): 69.1 nM

Structure (SMILES): COc1ccc(-c2[nH]nc(-c3ccc(Cl)cc3)c2O)cc1
EC50 ([1]; Homo sapiens, HT-1080, 24 h): 23.1 nM

Structure (SMILES): Clc1ccc(-c2cc(-c3ccccc3)n[nH]2)cc1
EC50 ([1]; Homo sapiens, HT-1080, 24 h): > 1000 nM | Activity [2]: > 100 µM | Activity [3]: > 200 µM

Structure (SMILES): O=C(NO)c1ccc(-c2[nH]nc(-c3ccc(Cl)cc3)c2O)cc1
EC50 ([1]; Homo sapiens, HT-1080, 24 h): 80.2 nM

Structure (SMILES): Oc1ccc(-c2[nH]nc(-c3ccc(Cl)cc3)c2O)cc1O
EC50 ([1]; Homo sapiens, HT-1080, 24 h): 26.1 nM

Structure (SMILES): Oc1ccc(-c2[nH]nc(-c3ccc(Cl)cc3)c2O)cc1
Activity [16]: inactive | inhibition [4]: Active | inhibition [5]: Active | Activity [17]: inactive | EC50 [6]: 8.6 nM | EC50 [7]: 89.7 nM | EC50 ([1]; Homo sapiens, HT-1080, 24 h): 8.6 nM | Activity [18]: inactive | inhibition [8]: Active | Activity [2]: 3.94 µM | EC50 [9]: 11.3 nM | Activity [3]: 6.3 µM | Activity [10]: 1.42% | Activity [19]: inactive | Activity [20]: Active | EC50 [11]: 48.3 nM | inhibition [12]: Active | EC50 [13]: 43.3 nM | inhibition [14]: Active | inhibition [15]: Active

Structure (SMILES): Oc1c(-c2ccc(F)cc2)n[nH]c1-c1ccccc1
EC50 ([1]; Homo sapiens, HT-1080, 24 h): 79.6 nM | EC50 ([1]; ht-1080): 42.4 nM

Structure (SMILES): Oc1c(-c2ccccc2)n[nH]c1-c1ccc(Br)cc1
EC50 ([1]; Homo sapiens, HT-1080, 24 h): 22.6 nM

Structure (SMILES): CCCCc1[nH]nc(-c2ccccc2)c1O
EC50 ([1]; Homo sapiens, HT-1080, 24 h): 150 nM

Structure (SMILES): Cc1ccc(-c2[nH]nc(-c3ccc([N+](=O)[O-])cc3)c2O)cc1
EC50 ([1]; Homo sapiens, HT-1080, 24 h): 120 nM

Structure (SMILES): Oc1c(-c2ccc(Cl)cc2Cl)n[nH]c1-c1ccccc1
EC50 ([1]; Homo sapiens, HT-1080, 24 h): 56.6 nM

Structure (SMILES): Cn1nc(-c2ccc(Cl)cc2)c(N)c1-c1ccccc1
EC50 ([1]; Homo sapiens, HT-1080, 24 h): 720 nM | Activity [2]: 14.6 µM | Activity [3]: > 200 µM

Second part, led by results:

EC50 ([1]; Homo sapiens, HT-1080, 24 h): 51.1 nM
Structure (SMILES): COC(=O)c1ccc(-c2[nH]nc(-c3ccc(Cl)cc3)c2O)cc1

EC50 ([1]; Homo sapiens, HT-1080, 24 h): 39.5 nM
Structure (SMILES): Oc1c(-c2ccc(-c3ccccc3)cc2)n[nH]c1-c1ccccc1

EC50 ([1]; Homo sapiens, HT-1080, 24 h): 24.6 nM
Structure (SMILES): Oc1c(-c2ccc(Cl)cc2)nn(-c2ccccc2)c1-c1ccccc1

EC50 ([1]; Homo sapiens, HT-1080, 24 h): 187 nM
Structure (SMILES): Oc1c(-c2ccc(Cl)cc2)n[nH]c1-c1ccc(C(F)(F)F)cc1

EC50 ([1]; Homo sapiens, HT-1080, 24 h): 44.8 nM
Structure (SMILES): CN(C)CCCNC(=O)c1ccc(-c2[nH]nc(-c3ccc(Cl)cc3)c2O)cc1

EC50 ([1]; Homo sapiens, HT-1080, 24 h): 79.6 nM
Structure (SMILES): Oc1c(-c2ccc(C(F)(F)F)cc2)n[nH]c1-c1ccccc1

EC50 ([1]; Homo sapiens, HT-1080, 24 h): 44.8 nM
Structure (SMILES): Oc1c(-c2ccc(Cl)cc2)n[nH]c1-c1cccc2ccccc12

EC50 ([1]; Homo sapiens, HT-1080, 24 h): 81.9 nM
Structure (SMILES): CCNC(=O)c1ccc(-c2[nH]nc(-c3ccc(Cl)cc3)c2O)cc1

EC50 ([1]; Homo sapiens, HT-1080, 24 h): 25.9 nM
Structure (SMILES): Oc1c(-c2ccc(Cl)cc2)n[nH]c1-c1cnc[nH]1

EC50 ([1]; Homo sapiens, HT-1080, 24 h): 187 nM
Structure (SMILES): Oc1c(-c2cccc(Cl)c2)n[nH]c1-c1ccccc1

EC50 [6]: 23.4 nM | EC50 [7]: 253 nM | EC50 ([1]; Homo sapiens, HT-1080, 24 h): 23.4 nM | EC50 [11]: 75.2 nM
Structure (SMILES): CCOC(=O)c1ccc(NC2CCCCC2)c(N)c1
inhibition [4]: Active | inhibition [5]: inactive | inhibition [8]: Active | Activity [2]: 6.48 µM | EC50 [9]: 38.2 nM | Activity [3]: 49.8 µM | Activity [10]: 9.2% | inhibition [12]: Active | EC50 [13]: 68.6 nM | inhibition [14]: inactive | inhibition [15]: inactive

EC50 ([1]; Homo sapiens, HT-1080, 24 h): 24.8 nM | EC50 ([1]; ht-1080): 32.1 nM
Structure (SMILES): COc1ccc(-c2n[nH]c(-c3ccccc3)c2O)cc1

EC50 ([1]; Homo sapiens, HT-1080, 24 h): 30.8 nM | EC50 ([1]; ht-1080): 18.9 nM
Structure (SMILES): Oc1c(-c2ccc(Cl)cc2)n[nH]c1-c1ccccc1
Activity [2]: 4.97 µM | Activity [3]: 112 µM

EC50 ([1]; Homo sapiens, HT-1080, 24 h): 27.4 nM
Structure (SMILES): Oc1c(-c2ccc3c(c2)OCO3)n[nH]c1-c1ccccc1

EC50 ([1]; Homo sapiens, HT-1080, 24 h): 52.7 nM
Structure (SMILES): Oc1c(-c2ccc(Cl)cc2)n[nH]c1-c1ccc(F)cc1

EC50 ([1]; Homo sapiens, HT-1080, 24 h): > 1000 nM
Structure (SMILES): Oc1c(-c2ccccc2)n[nH]c1-c1ccco1

EC50 ([1]; Homo sapiens, HT-1080, 24 h): 94.9 nM
Structure (SMILES): Oc1c(-c2ccccc2Cl)n[nH]c1-c1ccccc1

EC50 ([1]; Homo sapiens, HT-1080, 24 h): 22 nM
Structure (SMILES): Cn1nc(-c2ccc(Cl)cc2)c(O)c1-c1ccccc1
